{"source": "paper PMC6893110", "about": "(Molecular imaging and biology, 2020)", "key": {"[1]": {"tested_on": "MCF-7 tumor xenografts", "experiment": "In vivo tracer dilution", "design": "species or system athymic nude mice", "settings": "for reduction of [^124I]IPAG tumor uptake: 100-fold excess of IPAG", "method_in_brief": "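MCF7-xenografted athymic nude mice (estradiol-supplemented, 100–300 mm³ tumors) got KI i.p. 1 h before i.v. co-injection. […] Mice were euthanised at 24, 48 or 72 h and organs weighed and gamma-counted. %ID/g was decay- and background-corrected.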"}, "[2]": {"experiment": "Solubility of IPAG in assay media", "format": "physicochemical", "settings": "in both cell media and PBS"}, "[3]": {"target": "S1R", "settings": "read-out: Kd for S1R; binding to S1R; no reference given; cited from earlier work"}, "[4]": {"tested_on": "LNCaP tumors", "experiment": "PET imaging blocking study in LNCaP tumor-bearing mice", "format": "in vivo, athymic nude mice", "settings": "100-fold excess of cold IPAG co-injected with [^124I]IPAG", "method_in_brief": "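LNCaP cells (5×10^6 in 1:1 Matrigel/medium) were grown s.c. on the hind limb of athymic nude mice for 3–5 weeks. Mice got 0.1% KI i.p. 1 h before i.v. tracer (200 μCi in 150 μL 0.5% ethanol/saline) co-injected with 100-fold excess unlabeled IPAG. Under 2% isoflurane, mice were imaged by microPET at 4, 24 and 72 h. %ID/g came from regions of interest drawn on the PET images.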"}, "[5]": {"tested_on": "MCF7 tumor xenografts", "experiment": "PET imaging of [^124I]IPAG in MCF7 tumor-bearing mice", "format": "in vivo, athymic nude mice", "method_in_brief": "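Female athymic nude mice (n=5) carried estradiol-supported s.c. MCF7 xenografts on the right forelimb (100–300 mm³). They got 0.1% KI i.p. 1 h before i.v. tracer (200 μCi, 7.4 MBq, in 150 μL 0.5% ethanol/saline). Mice were anaesthetised with 2% isoflurane in air for 15 min and scanned by microPET at serial times up to 144 h post-injection. Images were read visually and tumor maximum pixel values recorded.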"}, "[6]": {"target": "S1R (Homo sapiens, UniProt Q99720)", "sequence (Q99720 whole entry)": "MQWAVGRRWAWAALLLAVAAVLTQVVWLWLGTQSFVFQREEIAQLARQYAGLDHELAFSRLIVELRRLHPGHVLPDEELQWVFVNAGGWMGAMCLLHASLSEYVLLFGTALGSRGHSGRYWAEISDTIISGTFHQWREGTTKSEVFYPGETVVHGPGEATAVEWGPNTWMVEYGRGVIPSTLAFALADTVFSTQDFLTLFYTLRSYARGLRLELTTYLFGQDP", "format": "binding"}, "[7]": {"tested_on": "MCF7 tumors", "experiment": "Ex vivo biodistribution of [^124I]IPAG in MCF7 tumor-bearing mice", "design": "species or system athymic nude mice", "settings": "n = 5", "method_in_brief": "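Female athymic nude mice (6–8 wk) got s.c. 17β-estradiol pellets (0.75 mg) 72 h before s.c. forelimb implant of 1×10^7 MCF7 cells in 1:1 Matrigel/medium. Tumors were 100–300 mm³. Mice got 0.1% KI i.p. 1 h before i.v. tracer (20–30 μCi in 5% ethanol/0.9% saline) and were euthanised by CO₂ at 4, 24, 48 or 72 h. Organs were weighed and gamma-counted, with background and decay correction. Injected dose was taken from syringe activity before and after injection. Results are %ID/g, mean and SD.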"}}, "data": [{"smiles": "O=C(CCCN1CCC(O)(c2ccc(Cl)cc2)CC1)c1ccc(F)cc1", "note": "[haloperidol]", "values": [{"measurement": "inhibition of [^124I]IPAG uptake in tumor", "setting": "[1]; 3.5-fold excess of haloperidol i.v. with tracer, 72 h p.i.", "value": "about 3 fold"}]}, {"smiles": "N=C(Nc1ccc(I)cc1)NC1C2CC3CC(C2)CC1C3", "note": "(stereo not shown) [IPAG, 1-(4-iodophenyl)-3-(2-adamantyl)guanidine]", "values": [{"measurement": "solubility", "setting": "[2]", "value": "poor solubility"}, {"measurement": "Kd", "setting": "[3]", "value": 9, "unit": "nM"}, {"measurement": "calculated %ID/g values (PET ROI) versus [^124I]IPAG alone", "setting": "[4]", "value": "significantly lower"}, {"measurement": "reduction of [^124I]IPAG tumor uptake", "setting": "[1]; 24 h", "value": 81.14, "unit": "%"}, {"measurement": "reduction of [^124I]IPAG tumor uptake", "setting": "[1]; 48 h", "value": 88.74, "unit": "%"}, {"measurement": "clearance time from background organs", "setting": "[5]; PET imaging, mice", "value": "around 24 h"}, {"measurement": "IC50", "setting": "[6]", "value": "4.7 to 14.1", "unit": "nM"}, {"measurement": "inhibitory constants in vitro", "setting": "[6]; competition against radioiodinated IPAG, sigma-1", "value": "nanomolar"}]}, {"smiles": "N=C(Nc1ccc([124I])cc1)NC1C2CC3CC(C2)CC1C3", "note": "(stereo not shown) [[^124I]IPAG, I-124 labeled 1-(4-iodophenyl)-3-(2-adamantyl)guanidine]", "values": [{"measurement": "%ID/g uptake in MCF7 tumors", "setting": "[7]; 4 h post i.v. injection", "value": "1.53 ± 0.27", "unit": "%ID/g"}, {"measurement": "%ID/g uptake in MCF7 tumors", "setting": "[7]; 24 h post i.v. injection", "value": "1.09 ± 0.24", "unit": "%ID/g"}, {"measurement": "%ID/g uptake in MCF7 tumors", "setting": "[7]; 48 h post i.v. injection", "value": "0.94 ± 0.23", "unit": "%ID/g"}, {"measurement": "uptake at extended time post injection (PET imaging)", "setting": "[5]; 144 h post injection", "value": "~ 0.17 % ID/g"}]}]}
